Laboratory results reported in ChEMBL document CHEMBL1649165, “Activity profile in vitro of micafungin against Spanish clinical isolates of common and emerging species of yeasts and molds” (2009).

What was measured:
Format in all cases: functional
[1] = test system: Candida parapsilosis; assay: Antimicrobial activity against Candida parapsilosis by broth microdilution method; conditions: Lodderomyces parapsilosis
Summary of the method: (§1)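 Clinical isolates from human patients, tested by broth microdilution using the AFST-EUCAST reference procedure for fermentative yeasts. The MIC was read per that reference method.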

[2] = test system: Pichia kudriavzevii; assay: Antimicrobial activity against Candida krusei by broth microdilution method; summary of the method: as §1
[3] = test system: Clavispora lusitaniae; assay: Antimicrobial activity against Candida lusitaniae by broth microdilution method; summary of the method: as §1
[4] = test system: Diutina rugosa; assay: Antimicrobial activity against Candida rugosa by broth microdilution method; summary of the method: as §1
[5] = test system: Debaryomyces hansenii; assay: Antimicrobial activity against Candida famata by broth microdilution method; summary of the method: as §1
[6] = test system: [Candida] intermedia; assay: Antimicrobial activity against Candida intermedia by broth microdilution method; conditions: Sungouiella intermedia; summary of the method: as §1
[7] = test system: Magnusiomyces capitatus; assay: Antimicrobial activity against Dipodascus capitatus by broth microdilution method
[8] = test system: Trichosporon asahii; assay: Antimicrobial activity against Trichosporon asahii by broth microdilution method
Summary of the method: (§2)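 Nonfermentative yeast clinical isolates (Rhodotorula, Trichosporon) tested by broth microdilution. The EUCAST yeast recommendations were followed strictly, with one minor modification to improve growth. MIC was read as the endpoint.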

[9] = test system: Rhodotorula mucilaginosa; assay: Antimicrobial activity against Rhodotorula mucilaginosa by broth microdilution method; summary of the method: as §2
[10] = test system: Trichosporon ovoides; assay: Antimicrobial activity against Trichosporon ovoides by broth microdilution method; summary of the method: as §2
[11] = test system: Trichosporon dermatis; assay: Antimicrobial activity against Trichosporon dermatis by broth microdilution method; conditions: Cutaneotrichosporon dermatis; summary of the method: as §2
[12] = test system: Naganishia albida; assay: Antimicrobial activity against Cryptococcus albidus by broth microdilution method
Summary of the method: (§3)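 Clinical isolates of nonfermentative yeasts, tested by broth microdilution following EUCAST recommendations. The only change from that method was a minor modification to improve growth.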

[13] = test system: Rhodotorula glutinis; assay: Antimicrobial activity against Rhodotorula glutinis by broth microdilution method; summary of the method: as §2
[14] = test system: Papiliotrema laurentii; assay: Antimicrobial activity against Cryptococcus laurentii by broth microdilution method; summary of the method: as §3
[15] = test system: Trichosporon; assay: Antimicrobial activity against Trichosporon spp. by broth microdilution method; summary of the method: as §2
[16] = test system: Aspergillus terreus; assay: Antimicrobial activity against Aspergillus terreus by broth microdilution method
Summary of the method: (§4)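 Clinical mould isolates, tested by broth microdilution using the AFST-EUCAST reference method for filamentous fungi. For echinocandins, the endpoint was the minimum effective concentration: the lowest drug concentration giving aberrant hyphal growth, read with an inverted microscope.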

[17] = test system: Aspergillus flavus; assay: Antimicrobial activity against Aspergillus flavus by broth microdilution method; summary of the method: as §4
[18] = test system: Aspergillus niger; assay: Antimicrobial activity against Aspergillus niger by broth microdilution method; summary of the method: as §4
[19] = test system: Aspergillus nidulans; assay: Antimicrobial activity against Aspergillus nidulans by broth microdilution method; summary of the method: as §4
[20] = test system: Aspergillus versicolor; assay: Antimicrobial activity against Aspergillus versicolor by broth microdilution method; summary of the method: as §4
[21] = test system: Aspergillus ustus; assay: Antimicrobial activity against Aspergillus ustus by broth microdilution method; summary of the method: as §4
[22] = test system: Fennellia nivea; assay: Antimicrobial activity against Aspergillus niveus by broth microdilution method; summary of the method: as §4
[23] = test system: Aspergillus; assay: Antimicrobial activity against Aspergillus spp. by broth microdilution method; summary of the method: as §4
[24] = test system: Fusarium solani; assay: Antimicrobial activity against Fusarium solani by broth microdilution method
Summary of the method: (§5)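 Filamentous fungus clinical isolates tested by the AFST-EUCAST reference broth microdilution method for moulds. For echinocandins, the endpoint was the minimum effective concentration: the lowest drug concentration giving aberrant hyphal growth, read with an inverted microscope.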

[25] = test system: Fusarium oxysporum; assay: Antimicrobial activity against Fusarium oxysporum by broth microdilution method; summary of the method: as §4
[26] = test system: Fusarium verticillioides; assay: Antimicrobial activity against Fusarium verticillioides by broth microdilution method; summary of the method: as §5
[27] = test system: Paecilomyces variotii; assay: Antimicrobial activity against Paecilomyces variotii by broth microdilution method; summary of the method: as §5
[28] = test system: Paecilomyces lilacinus; assay: Antimicrobial activity against Paecilomyces lilacinus by broth microdilution method; conditions: Purpureocillium lilacinum; summary of the method: as §5
[29] = test system: Scopulariopsis brevicaulis; assay: Antimicrobial activity against Scopulariopsis brevicaulis by broth microdilution method; summary of the method: as §5
[30] = test system: Fusarium equiseti; assay: Antimicrobial activity against Fusarium equiseti by broth microdilution method; summary of the method: as §4
[31] = test system: Fusarium reticulatum; assay: Antimicrobial activity against Fusarium reticulatum by broth microdilution method; summary of the method: as §5
[32] = test system: Coprinellus domesticus; assay: Antimicrobial activity against Hormographiella verticillata by broth microdilution method; summary of the method: as §5
[33] = test system: Neurospora sitophila; assay: Antimicrobial activity against Chrysonilia sitophila by broth microdilution method; summary of the method: as §4
[34] = test system: Scedosporium apiospermum; assay: Antimicrobial activity against Scedosporium apiospermum by broth microdilution method; summary of the method: as §5
[35] = test system: Alternaria alternata; assay: Antimicrobial activity against Alternaria alternata by broth microdilution method; summary of the method: as §4
[36] = test system: Lewia infectoria; assay: Antimicrobial activity against Alternaria infectoria by broth microdilution method; summary of the method: as §4
[37] = test system: Exophiala dermatitidis; assay: Antimicrobial activity against Exophiala dermatitidis by broth microdilution method
[38] = test system: Aureobasidium pullulans; assay: Antimicrobial activity against Aureobasidium pullulans by broth microdilution method
[39] = test system: Cladosporium; assay: Antimicrobial activity against Cladosporium spp. by broth microdilution method; summary of the method: as §4
[40] = test system: Lecythophora hoffmannii; assay: Antimicrobial activity against Lecythophora hoffmannii by broth microdilution method; conditions: Coniochaeta hoffmannii; summary of the method: as §5
[41] = test system: Mucor; assay: Antimicrobial activity against Mucor spp.by broth microdilution method; summary of the method: as §5
[42] = test system: Cunninghamella bertholletiae; assay: Antimicrobial activity against Cunninghamella bertholletiae by broth microdilution method; summary of the method: as §4
[43] = Antimicrobial activity against Rhizopus microsporus by broth microdilution method; summary of the method: as §5
[44] = test system: Rhizomucor; assay: Antimicrobial activity against Rhizomucor spp.by broth microdilution method; summary of the method: as §5
[45] = test system: Saksenaea vasiformis; assay: Antimicrobial activity against Saksenaea vasiformis by broth microdilution method; summary of the method: as §5
[46] = test system: Beauveria bassiana; assay: Antimicrobial activity against Beauveria bassiana by broth microdilution method; summary of the method: as §4

CC[C@H](C)C[C@H](C)CCCCCCCCC(=O)N[C@H]1C[C@@H](O)[C@@H](NCCN)NC(=O)[C@@H]2[C@@H](O)CCN2C(=O)[C@H]([C@H](O)CCN)NC(=O)[C@H]([C@H](O)[C@@H](O)c2ccc(O)cc2)NC(=O)[C@@H]2C[C@@H](O)CN2C(=O)[C@H]([C@@H](C)O)NC1=O [CASPOFUNGIN]
0.06 µg/mL: MIC50 [4] | MIC50 [5] | MIC50 [6]
> 16 µg/mL: MIC50 [7] | MIC90 [7] | MIC50 [8] | MIC90 [8] | MIC50 [9] | MIC90 [9] | MIC50 [10] | MIC90 [10] | MIC50 [11] | MIC90 [11] | MIC50 [12] | MIC90 [12] | MIC50 [13] | MIC90 [13] | MIC50 [14] | MIC90 [14] | MIC50 [15] | MIC90 [15] | MIC50 [17] | MIC90 [17] | MIC90 [19] | MIC50 [24] | MIC90 [24] | MIC50 [25] | MIC90 [25] | MIC50 [26] | MIC90 [26] | MIC50 [28] | MIC90 [28] | MIC50 [29] | MIC90 [29] | MIC50 [30] | MIC90 [30] | MIC50 [31] | MIC90 [31] | MIC50 [32] | MIC90 [32] | MIC50 [33] | MIC90 [33] | MIC90 [34] | MIC90 [35] | MIC50 [36] | MIC90 [36] | MIC50 [41] | MIC90 [41] | MIC50 [42] | MIC90 [42] | MIC50 [43] | MIC90 [43] | MIC50 [44] | MIC90 [44] | MIC50 [45] | MIC90 [45] | MIC50 [46] | MIC90 [46]
1 µg/mL: MIC50 [1] | MIC90 [1] | MIC90 [3] | MIC50 [16] | MIC90 [37] | MIC90 [38] | MIC90 [39] | MIC90 [40]
2 µg/mL: MIC90 [16] | MIC90 [20] | MIC50 [34]
0.25 µg/mL: MIC50 [2] | MIC50 [18] | MIC50 [20] | MIC50 [37] | MIC50 [38] | MIC50 [39] | MIC50 [40]
0.5 µg/mL: MIC90 [2] | MIC50 [3] | MIC90 [4] | MIC90 [5] | MIC90 [6] | MIC90 [18] | MIC50 [19] | MIC90 [21] | MIC90 [22] | MIC90 [23] | MIC50 [27]
4 µg/mL: MIC90 [27] | MIC50 [35]
0.12 µg/mL: MIC50 [21] | MIC50 [22] | MIC50 [23]
